Screening data as filed in PubChem BioAssay.
Compounds with a hit are over-represented: about 2.3% of the library has one in this group of screens.
PfHsp90 yeast 2 = growth inhibition of PfHsp90-expressing yeast, primary screen, antimalarial PfHsp90 inhibitor project, S. cerevisiae, BacTiter-Glo luminescence, single point, set 2 | BacTiter-Glo ATP, 48 h; yeast lacking PDR1 and PDR3 efflux regulators | AID 504621, 2011 | 0.32% of 310,000 active | inhibition, % at 9.4 µM;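 active means every replicate shows inhibition above about 80%, whatever the replicate mean, limit read from the data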
Env fusion inh = inhibitors of HIV-1 Env-driven cell-cell fusion, primary screen, HeLa-JRFL effector, CEM21 target cells, luciferase; inhibition, % at 12.3 µM; 1.1% of 360,000 active;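 active means mean replicate inhibition score of at least 50 and every replicate individually at or above 50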
Rtt109 Vps75 = inhibitors of C. albicans Rtt109/Vps75 HAT, primary screen, biochemical, ThioGlo CoA-SH fluorescence, plate reader | Histone acetyltransferase RTT109 (Candida albicans (strain SC5314 / ATCC MYA-2876)), … | purified Rtt109/Vps75, 4 h | inhibition, % at 34.9 µM | 0.16% of 330,000 active | AID 540336, 2011;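 active means inhibition of at least 50% in every replicate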
Target sequence (Q5AAJ8 whole entry, looked up): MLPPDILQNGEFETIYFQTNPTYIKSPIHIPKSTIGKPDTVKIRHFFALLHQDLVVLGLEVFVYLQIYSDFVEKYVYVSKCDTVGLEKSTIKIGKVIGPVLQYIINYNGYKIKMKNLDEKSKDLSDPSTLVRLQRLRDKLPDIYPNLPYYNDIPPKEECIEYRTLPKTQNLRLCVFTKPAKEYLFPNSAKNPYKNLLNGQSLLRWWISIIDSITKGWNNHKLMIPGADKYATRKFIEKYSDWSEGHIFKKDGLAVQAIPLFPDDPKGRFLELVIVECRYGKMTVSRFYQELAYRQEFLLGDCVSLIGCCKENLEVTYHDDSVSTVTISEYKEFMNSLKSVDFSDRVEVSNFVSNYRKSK
PAX8 inh HTS = inhibitors of PAX8-driven TPO luciferase reporter, primary screen, RMG-I cells, single concentration. SteadyGlo, 24 h. inhibition, % at 12.6 µM. 1.2% of 360,000 active. AID 652154, 2013;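 active means mean replicate inhibition at least 60% with every replicate also reaching 60%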;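 further: luciferase light reporting Pax8 driven TPO promoter activity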
Glyco luc inh = increase of ERlucT glycosylation luciferase signal, primary screen, N-linked glycosylation inhibitor project, D54 ERlucT cells, luminescence, set 2; D54 ERlucT glycosylation luciferase reporter, 24 h; percent of 100 nM tunicamycin response; reporter increase, % at 12.5 µM; 0.23% of 360,000 active;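 active means mean luciferase reporter signal, scaled so untreated is 0 and the glycosylation-blocking control 100, at or above a set limit in every replicate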;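 further: luciferase carries N-glycosylation sites so blocking glycosylation raises the light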
Arrestin-AP2 inh = inhibitors of beta-arrestin/AP2 binding, primary screen, biochemical, GPCR trafficking, flow cytometry. beta-arrestin 1 C-terminal peptide binding to AP2 beta2-adaptin appendage (human). FITC-arrestin peptide / GST-AP2 beads; AP2 beta2 appendage carries R879A mutation. inhibition, % at 10 µM. 0.31% of 340,000 active. AID 504490, 2011;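 active means inhibition above a set limit, near 3 SD of compounds lacking own fluorescence, cut at about 54% in these data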
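Measured by: flow cytometry, FL1 (488/535 nm); Material: AP2 appendage R879A on GSH beads; Evaluation: percent response; Timing: pre-incubation 12 min, peptide binding 1 h, room temperature; Also added: 50 nM FITC-arrestin peptide; Medium: PBS with 0.05% Tween 20 and 0.1% BSA.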
Numbers stand for hits; . = inactive; ? = inconclusive; / = no result shown; [ ] = remark or other dose.

SMILES | PfHsp90 yeast 2 | Env fusion inh | Rtt109 Vps75 | PAX8 inh HTS | Glyco luc inh | Arrestin-AP2 inh
O=C(CSc1nc2sc3c(c2c(=O)n1-c1ccccc1)CCCC3)NCc1ccco1 | . | 66.3 | . | . | . | .
CC(=O)c1sc(NC(=O)CCNC(=O)c2ccco2)nc1-c1ccccc1 | . | 62 | . | . | . | .
CC1CCN(C2CC(=O)N(c3ccccc3)C2=O)CC1 (centres undefined) | . | . | . | . | . | .
Cc1ccc(C(=O)NCC(=O)NCC(c2ccco2)N2CCCCC2)cc1C (centres undefined) | / | . | 56 | . | . | .
CC(=O)N1CCN(c2ccc(OC[C@H]3CO[C@](Cn4ccnc4)(c4ccc(Cl)cc4Cl)O3)cc2)CC1 | 104 | / | . | . | . | .
Cc1noc(C)c1S(=O)(=O)Nc1ccc2c(c1)C(=O)N([C@@H](C)CO)C[C@@H](C)[C@@H](CN(C)C)OCCCC[C@H](C)O2 | / | . | / | . | / | /
CCCCNc1ccc(C(F)(F)F)cc1S(=O)(=O)NCCc1ccc(F)cc1 | . | 72 | . | . | . | .
Cc1sc2cc3c(c(C(=O)c4ccccc4)[n+]2c1C)-c1cccc2cccc-3c12 | / | . | / | 86 | / | /
CCC(=O)N1C[C@@H]2[C@H](c3ccccc31)[C@@H](CO)N2C(=O)Nc1ccccc1F | / | / | / | . | / | /
O=C(C[C@@H]1CC[C@@H]2[C@H](COC[C@@H](O)CN2C(=O)Nc2ccc(Cl)c(Cl)c2)O1)NCc1ccc(Cl)c(Cl)c1 | / | / | / | 74 | / | /
CC(O)c1nc2ccccc2n1C/C=C/c1ccccc1 (centres undefined) | / | . | . | / | . | .
C[C@@H]1CN([C@H](C)CO)S(=O)(=O)c2ccc(C#CC3CC3)cc2O[C@@H]1CN(C)C(=O)Cc1ccncc1 | / | . | / | / | / | /
CCOC(=O)C1CCCN(c2cc(=O)n(C3CCCCC3)c(=O)[nH]2)C1 (centres undefined) | . | . | 58.6 | . | . | .
CC(=O)c1ccc(NC(=O)Nc2ccc([N+](=O)[O-])cc2)cc1 | . | . | . | . | . | .
CCCNC(=O)Nc1ccc2c(c1)OC[C@@H](C)N(C(=O)C1CCCCC1)C[C@@H](C)[C@@H](OC)CN(C)C2=O | / | / | / | . | / | /
CC(C)NC(=O)Nc1cccc2c1O[C@@H](CN(C)S(=O)(=O)c1cn(C)cn1)[C@H](C)CN([C@H](C)CO)C2=O | / | . | / | / | / | /
Cc1ccc(S(=O)(=O)N(C)C[C@@H]2Oc3cc(Br)ccc3S(=O)(=O)N([C@H](C)CO)C[C@@H]2C)cc1 | / | 63[16.7 µM] | / | . | / | /
Nc1cc2c3c(cccc3c1)C(=O)N(CCN1CCCC1)C2=O | . | . | . | . | ? | .
CCSS(=O)(=O)c1cccc2cccnc12 | . | . | 153.8 | . | . | .
COCCNC(=O)C[C@H]1CC[C@@H]2[C@H](COC[C@H](O)CN2Cc2cccc(-c3ccncc3)c2)O1 | / | . | / | . | / | /
Cc1ccc(C(=O)NNC(=O)c2ccncc2)cc1[N+](=O)[O-] | . | . | . | . | . | .
CCNC(=O)C[C@@H]1CC[C@@H]2[C@@H](COc3ccc(NS(=O)(=O)c4ccccc4C)cc3C(=O)N2C)O1 | / | . | / | . | / | /
COc1ccc(/C=N/Nc2nonc2N)c(OC)c1 | . | 65 | . | . | . | .
CCCCN1CC(COCc2ccccc2)Oc2cccc(Oc3ccc(C(C)C)cc3)c2S1(=O)=O (centres undefined) | . | 63 | . | . | . | .
Cc1ccc(NC(=O)[C@@H]2CCCN2S(=O)(=O)c2ccccc2C(F)(F)F)cc1S(=O)(=O)N1CCOCC1 | . | 57 | . | . | . | .
CCCN(C)C[C@H]1OCCCC[C@@H](C)Oc2ccc(NC(=O)Nc3ccc4c(c3)OCO4)cc2C(=O)N([C@H](C)CO)C[C@@H]1C | / | . | / | . | / | /
O=[N+]([O-])c1ccc(/C=N/NC(=S)Nc2ccc(Cl)cc2Cl)s1 | . | . | . | 92 | . | .
C[C@H](CO)N1C[C@H](C)[C@@H](CN(C)Cc2ccc(-c3ccccc3)cc2)Oc2ccc(NC(=O)C3CC3)cc2CC1=O | / | . | / | 104 | / | /
C[C@@H]1CN([C@H](C)CO)C(=O)c2cc(C#CC3(O)CCCC3)cnc2O[C@@H]1CN(C)C(=O)C1CC1 | / | . | / | / | / | /
